Compound activity (PubChem BioAssay)
Yeast life ext = yeast lifespan extension | 130,000 tested, 0.68% active | S. cerevisiae growth with nicotinamide, OD615; deaD strain in restrictive glucose medium | inhibition of the nicotinamide effect, % at 10 µM | AID 775;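 active = inhibition above a set limit, placed 3 SD over the median of all compounds, cut at about 26% in these data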;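 also: 0% = nicotinamide-treated wells and 100% = cells grown without nicotinamide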
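Measured by: optical density (absorbance) at 615 nm; System: modified budding yeast, DeaD strain; Medium: restrictive CSMM-D dextrose medium; Timing: 4 h preincubation then 48 h treatment at 30 °C.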
INS promoter inh = TRM-6 insulin promoter activity inhibition. 130,000 tested, 0.9% active. inhibition, % at 2 µM. TRM-6 cells, insulin promoter-eGFP reporter, imaging; reporter expression induced with tamoxifen;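 active = inhibition above the mean plus 3 SD, with well images judged a real hit on visual review, cut at about 60% in these data, passing the limit was not always enough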
MDM2 E3 inh = blocks human Mdm2 ubiquitin ligase activity; Q00987; cell-based MDM2 ubiquitination luciferase reporter, 2 h; 0 = plate control, 100 = twice control, blank-subtracted; signal enhancement, % at 5 µM; 210,000 tested, 0.11% active;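 active = signal enhancement of 30% or more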;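 also: luminescence tracks abundance of the self-degrading MDM2-luciferase fusion protein; higher signal means inhibition of MDM2 E3 ligase activity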
Target sequence (Q00987 whole entry, looked up, the tested form may be a part): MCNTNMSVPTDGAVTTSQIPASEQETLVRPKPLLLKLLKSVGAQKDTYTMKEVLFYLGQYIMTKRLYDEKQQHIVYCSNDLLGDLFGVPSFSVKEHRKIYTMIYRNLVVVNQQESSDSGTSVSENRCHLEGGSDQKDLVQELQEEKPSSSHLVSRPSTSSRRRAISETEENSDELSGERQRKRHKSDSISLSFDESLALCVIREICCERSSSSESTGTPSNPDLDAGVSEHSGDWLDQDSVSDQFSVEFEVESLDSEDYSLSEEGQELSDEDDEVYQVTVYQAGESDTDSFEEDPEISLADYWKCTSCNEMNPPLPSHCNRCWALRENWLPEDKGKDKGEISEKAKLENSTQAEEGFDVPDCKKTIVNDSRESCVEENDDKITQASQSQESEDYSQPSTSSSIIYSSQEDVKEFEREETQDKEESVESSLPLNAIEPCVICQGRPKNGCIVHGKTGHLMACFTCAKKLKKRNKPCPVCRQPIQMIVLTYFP
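Test system: stable mammalian line carrying autodegrading MDM2–luciferase fusion reporter; quantity: 2000 cells in each well; times: 4 h cell settling then 2 h compound exposure, 37 °C; detection: luminescence with SteadyLite reagent, 15 min at room temperature; evaluation: percent signal gain over controls, blank-subtracted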
RAM inhibit = inhibitors of the yeast RAM network. inhibition, % at 50 µM. AID 868. S. cerevisiae dse1pr::URA3 reporter, 5-FOA growth OD615, 2 d; analog-sensitive cbk1-as2 kinase mutant strain. 190,000 tested, 1.8% active;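 active = inhibition above a set limit, 3 SD over mean compound inhibition, cut at about 8.4% in these data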;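 also: 0% = DMSO-only wells with no growth and 100% = 10 µM 1-NA-PP1 full growth; inhibition rescues growth on 5-FOA so higher OD means more RAM inhibition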
Measles CPE = protection of cells from measles virus. 140,000 tested, 1.5% active. Measles virus-infected cells, CPE protection, absorbance. AID 841. protection (pct of control), % at 4 µM; in the data active = protection mostly above about 24%, no sharp cut-off; inactive = mostly below about 26%
Yeast growth inh = yeast BB579 growth reduction in restrictive medium | 140,000 tested, 0.51% active | S. cerevisiae BB579 growth, OD615, 48 h | inhibition, % at 10 µM;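 active = inhibition above a set limit, 3 SD over the mean compound inhibition, cut at about 44% in these data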
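System: Saccharomyces cerevisiae DeaD strain BB579, replicative lifespan model yeast. Buffer or medium: restrictive glucose-based CSMM-D medium. Doses: one dose, 10 µM compound with 0.25% DMSO. Timing: 4 h preincubation and 48 h exposure at 30 °C. Detection: turbidity as optical density at 615 nm. Benchmarks: amphotericin B 10 µg/mL, positive.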
RAM efflux-def = RAM network inhibitors in efflux-deficient yeast | shares compounds with RAM inhibit | S. cerevisiae efflux-deficient reporter strain, 5-FOA growth OD615, 2 days | max inhibition, % | 1,200 tested, under 10 active | AID 1305; call rule not given here;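 also: plate controls were vehicle for no effect and reference inhibitor for full effect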
Numbers without * were called inactive; . = no result shown. An excerpt weighted towards active compounds, which were near 4% of everything screened.

SMILES	Yeast life ext	INS promoter inh	MDM2 E3 inh	RAM inhibit	Measles CPE	Yeast growth inh	RAM efflux-def
O=C(NCc1cccs1)c1ccc([N+](=O)[O-])cc1Cl	-6	.	-12	-1	2	-7	.
CCc1sc(C(=O)Nc2cc(Cl)ccc2N2CCCCC2)cc1C	-9	.	-3	14*	29	-23	4
COCCCn1c(SCC(=O)N2CCc3ccccc32)nnc1-c1ccoc1C	.	-25	.	.	.	.	.
Cc1ccc(-n2c(SCC(=O)N3CCCc4ccccc43)nnc2-c2cccnc2)c(C)c1	6	-100	0	12*	11	-55	1
CC1CCCC(NC(=O)COC(=O)CSc2ccc3ccccc3c2)C1C (stereo not drawn)	10	-38	1	12*	10	-29	3
CCOC(=O)c1sc2nc(C)n(N)c(=O)c2c1C	.	40	-8	1	.	.	.
Cc1ccc(NC(=O)COc2ccc(/C(N)=N/O)cc2)cc1C	1	31	-1	1	4	-14	.
CC(C)=C1SC(N2CCOCC2)=NC1=O	-3	7	-11	1	3	-34	.
CCN(CC)C(=O)CSc1nc2cc3c(cc2c(=O)n1CCCCCC(=O)NCc1ccc(OC)cc1)OCO3	.	36	-6	14*	.	.	4
C=CCN1C(=O)/C(=C/C=C2/N(CC)c3ccc(S(=O)(=O)N(C)C)cc3N2CC)SC1=S	.	.	-15	6	.	.	.
Cc1nnc(NC(=O)CN2C(=O)c3ccccc3S2(=O)=O)s1	-4	7	-17	0	4	-40	.
COc1ccc(CCN(Cc2cccs2)S(=O)(=O)c2ccc(C(=O)O)cc2)cc1OC	.	.	-4	13*	.	.	2
COC(=O)c1[nH]c2ccc(C)cc2c1NS(=O)(=O)c1ccc(F)c(C)c1	-23	42	-7	1	6	-39	.
CC(CCc1ccccc1)NC(=O)COC(=O)C12CC3CC(CC(Br)(C3)C1)C2 (stereo not drawn)	1	.	-11	7	7	-40	.
CCCCn1c(-c2cccs2)nc2nc3ccccc3nc21	-8	6	-8	12*	3	-19	4
COc1ccc(S(=O)(=O)Nc2cccc(S(=O)(=O)N3CCCCCC3)c2)cc1	6	.	1	14*	5	-29	5
COc1ccc(CCNC(=O)/C(C#N)=C/c2cccc(OCc3ccccc3)c2)cc1OC	2	5	1	14*	6	-11	2
CC(C)Oc1cccc(C(=O)NC2=NCCS2)c1	.	50	-9	-1	.	.	.
COc1ccc(-n2c(N)c(C(=O)NCc3ccco3)sc2=S)cc1	-16	46	-1	4	4	-41	.
CCOC(=O)CCCSc1nnc(CCCCCN2C(=O)c3cccc4cccc(c34)C2=O)o1	5	.	2	14*	29	-37	3
CCCCCCCCC(=O)NNC(=O)c1c(O)c2ccccc2n(CC)c1=O	.	.	-4	13*	.	.	1
CCCOc1cccc(C(=O)NC(=S)Nc2cccc(C(F)(F)F)c2)c1	-9	11	-20	12*	17	-20	3
C=C(C)COc1ccc(-c2[nH]ncc2-c2ccc(OC)c(OC)c2)c(O)c1	-21	.	2	14*	9	-33	2
Cc1ccc(NC(=O)C(c2ccccc2)N(C)C)cc1Cl (stereo not drawn)	.	50	-13	1	.	.	.
Cc1ccc(S(=O)(=O)N2CCCCCC2)cc1[N+](=O)[O-]	8	20	0	1	12	-51	.
SMILES	Yeast life ext	INS promoter inh	MDM2 E3 inh	RAM inhibit	Measles CPE	Yeast growth inh	RAM efflux-def
CCCC1C2C(=O)N(c3ccccc3)C(=O)C2ON1c1ccccc1 (stereo not drawn)	0	4	-24	1	8	-8	.
O=C(O)CC(Sc1n[nH]c(=S)s1)C(=O)O (stereo not drawn)	.	.	-19	.	.	.	.
O=C(Nc1ccccc1)NC1CCCc2ccccc21 (stereo not drawn)	.	.	-5	1	.	.	.
O=C(CSCc1ccccc1)Nc1ccc2c(c1)OCO2	-2	42	-19	1	5	-21	.
Cc1cccc(OCCC(=O)Nc2ccc(C)c(S(=O)(=O)N3CCCCC3)c2)c1	5	-65	-22	16*	19	-38	2
O=C(NCc1ccccc1)c1ccc(S(=O)(=O)N2CCCc3ccccc32)cc1	-22	-5	-3	12*	9	-70	3
